Test results reported in ChEMBL document CHEMBL4732136, “Synthesis, Tumor Specificity, and Photosensitizing Efficacy of Erlotinib-Conjugated Chlorins and Bacteriochlorins: Identification of a Highly Effective Candidate for Photodynamic Therapy of Cancer” (J Med Chem, 2021).
pIC50: −log10 of the molar value.

Tests used:
[1] = Drug uptake in tumor of SCID mouse xenografted with human UMUC3 cells at 0.47 micromol/kg, iv pretreated with compound followed by light irradiation at a dose of 135 J/cm2 and 75 mW/cm2 measured after 24 hrs by IVIS analysis; type: ADME, organism-based, Neoplasm; conditions: in vivo, dose 0.47 µmol/kg
Procedure, shortened: (§1)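 Female SCID mice with UMUC3 flank/shoulder tumors, 3 per group. PS in 1% Tween80/5% dextrose given iv at 0.47, 0.25 or 0.125 μmol/kg. Whole-body fluorescence imaging by IVIS at several times after injection; average radiant efficiency measured in tumor, liver and skin.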

[2] = Drug uptake in human HNT1 cells at 3.2 uM incubated for 30 mins in serum free medium followed by […] in compound-free medium by inverted fluorescence microscopic analysis; type: ADME, cell-based; conditions: hnt1, 0.5 h
Procedure, shortened: (§2)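 Confluent HNT1 cultures (passage 116) given 3.2 μM PS for 30 min in serum-free medium, then 5 h in serum-containing medium with PS, then 15 h chase in serum medium without PS. Fluorescence recorded at 100X with varied camera exposures and quantified digitally; pixel signal normalized to time and cell number.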

[3] = Drug uptake in human HNT1 cells at 3.2 uM incubated for 30 mins in DMEM media with 10% FBS followed by […] in compound-free medium by inverted fluorescence microscopic analysis; type: ADME, cell-based; conditions: hnt1, 0.5 h, in the assay text read “in serum-free medium” for “in DMEM media with 10% FBS”; procedure, shortened: as §2
UMUC3 [4] = assay: Photosensitizing activity in human UMUC3 cells assessed as reduction in cell viability pretreated with compound for 24 hrs followed by light irradiation at 1 J/cm2 and measured after 48 hrs by MTT assay; type: functional, cell-based; conditions: UMUC3, light or radiation study
Procedure, shortened: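 Cells plated 0.01x10⁶ to 0.05x10⁶ cells/ml and allowed to adhere 24 h before photosensitizer was added, top dose 1600 nM with 2-fold serial dilutions. Plates received no light (0 J/cm²) or 1 J/cm² at 565 mW, 15 cm spot. After 48 h, MTT added for 3 h, formazan solubilized in DMSO and read at 570 nm; IC₅₀ fitted from dose-response.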

FaDu [5] = assay: Photosensitizing activity in human FaDu cells assessed as reduction in cell viability pretreated with compound for 24 hrs followed by light irradiation at 1 J/cm2 and measured after 48 hrs by MTT assay; type: functional, cell-based; conditions: light or radiation study
Procedure, shortened: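 Cells seeded at 0.01–0.05 x 10⁶ cells/ml; PS added 24 h after plating, top dose 1600 nM with 2-fold serial dilutions. Plates given 0 or 1 J/cm² light. MTT added 48 h later, formazan dissolved in DMSO, absorbance at 570 nm; IC50 from curve fitting.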

UMUC3 [6] = assay: Photodynamic antitumor activity against human UMUC3 cells xenografted in SCID mouse assessed as tumor retention at 0.47 micromol/kg, iv pretreated with compound followed by light irradiation at a dose of 135 J/cm2 and 75 mW/cm2 measured at day 30 post dose relative to control; type: functional; conditions: dose 0.47 µmol/kg; time 30 day
Procedure, shortened: (§3)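 UMUC3-bearing female SCID mice given iv PS in 1% Tween80/5% dextrose. Mice restrained and tumors irradiated at 665 nm, 135 J/cm² over 30 min at 75 mW/cm², at the time of maximal tumor uptake. Tumor regrowth measured daily for 60 days; mice euthanized above 400 mm³. Cure plotted as survival curves and compared by log-rank (Mantel-Cox) test.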

[7] = Drug uptake in tumor of SCID mouse xenografted with FaDu cells at 0.47 micromol/kg, iv pretreated with compound followed by light irradiation at a dose of 135 J/cm2 and 75 mW/cm2 and measured at 24 hrs by IVIS analysis; type: ADME, organism-based, Neoplasm; conditions: in vivo, dose 0.47 µmol/kg
Procedure, shortened: (§4)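 Female SCID mice bearing FaDu tumors 4–5 mm in diameter, 3 per group. PS in 1% Tween80/5% dextrose given iv at 0.47, 0.25 or 0.125 μmol/kg. IVIS whole-body fluorescence imaged at several time points; average radiant efficiency measured in tumor, liver and skin.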

FaDu [8] = assay: Photodynamic antitumor activity against human FaDu cels xenografted in SCID mouse assessed as cure rate at 0.47 micromol/kg, iv pretreated with compound followed by light irradiation at a dose of 135 J/cm2 and 75 mW/cm2 and measured at 24 hrs post dose relative to control; type: functional; conditions: dose 0.47 µmol/kg
Procedure, shortened: (§5)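 FaDu-bearing female SCID mice (5 per group per experiment) given iv PS at 0.47, 0.25 or 0.125 μmol/kg in Tween80/dextrose. Tumors irradiated 24 h post-injection at 665 nm, 135 J/cm², 75 mW/cm². Tumor growth measured daily for 60 days, with euthanasia above 400 mm³. Cure taken as tumor-free at day 60; survival analysed by log-rank test.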

[9] = Drug uptake in skin of SCID mouse xenografted with FaDu cells at 0.47 micromol/kg, iv pretreated with compound followed by light irradiation at a dose of 135 J/cm2 and 75 mW/cm2 and measured at 24 hrs by IVIS analysis; type: ADME, organism-based, Skin of body; conditions: in vivo, dose 0.47 µmol/kg; procedure, shortened: as §4
[10] = Drug uptake in liver of SCID mouse xenografted with FaDu cells at 0.47 micromol/kg, iv pretreated with compound followed by light irradiation at a dose of 135 J/cm2 and 75 mW/cm2 and measured at 24 hrs by IVIS analysis; type: ADME, organism-based; conditions: in vivo, dose 0.47 µmol/kg; procedure, shortened: as §4
[11] = Drug uptake in human CFSE-stained HN-121 cells assessed as increase in drug retention at 1.6 uM in medium with 10% FBS followed by 48 hrs chase period by inverted fluorescence microscopic analysis; type: ADME, cell-based; conditions: hn-121, 48 h
[12] = Drug uptake in human HN-143 cells assessed as increase in drug retention retention at 3 uM in medium with 10% FBS incubated for 5 hrs followed by 40 hrs chase period by inverted fluorescence microscopic analysis; type: ADME, cell-based; conditions: hn-143, 5 h
Procedure, shortened: (§6)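 Five-day co-cultures of HN-143 tumor epithelial cells and HN-166 tumor fibroblasts, both primary head & neck tumor cultures grown on collagen-1 under selective media. PS in 10% FBS medium for 5 h, then 40 h chase without PS. Phase-contrast and fluorescence images taken at 100X with 500 ms exposure; signal normalized to recording time and cell number.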

[13] = Drug uptake in human HN-166 cells assessed as increase in drug retention retention at 3 uM in medium with 10% FBS incubated for 5 hrs followed by 40 hrs chase period by inverted fluorescence microscopic analysis; type: ADME, cell-based; conditions: hn-166, 5 h; procedure, shortened: as §6
[14] = Drug uptake in tumor of SCID mouse xenografted with FaDu cells at 0.47 micromol/kg, iv pretreated with compound followed by light irradiation at a dose of 135 J/cm2 and 75 mW/cm2 and measured at 6 hrs by IVIS analysis; type: ADME, organism-based, Neoplasm; conditions: in vivo, dose 0.47 µmol/kg; procedure, shortened: as §4
[15] = Drug uptake in tumor of SCID mouse xenografted with FaDu cells assessed as drug accumulation by measuring fold increase to that of liver at 0.47 micromol/kg, iv pretreated with compound followed by light irradiation at a dose of 135 J/cm2 and 75 mW/cm2 and measured after 24 hrs by IVIS analysis; type: ADME, organism-based, Neoplasm; conditions: in vivo, dose 0.47 µmol/kg; procedure, shortened: as §4
[16] = Drug uptake in tumor of SCID mouse xenografted with human UMUC3 cells assessed as drug accumulation by measuring fold decrease to that of liver at 0.47 micromol/kg, iv followed by light irradiation at 665 nm at a dose of 135 J/cm2 and 75 mW/cm2 and measured after 24 hrs by IVIS analysis; type: ADME, organism-based, Neoplasm; conditions: in vivo; procedure, shortened: as §1
FaDu [17] = assay: Photodynamic antitumor activity against human FaDu cels xenografted in SCID mouse assessed as cure rate at 0.47 micromol/kg, iv pretreated with compound followed by light irradiation at a dose of 135 J/cm2 and 75 mW/cm2 and measured after 60 days post dose relative to control; type: functional; conditions: dose 0.47 µmol/kg; time 60 day; procedure, shortened: as §5
UMUC3 [18] = assay: Photodynamic antitumor activity against human UMUC3 cels xenografted in SCID mouse assessed as cure rate at 0.47 micromol/kg, iv pretreated with compound followed by light irradiation at a dose of 135 J/cm2 and 75 mW/cm2 and measured after 60 days post dose relative to control; type: functional; conditions: dose 0.47 µmol/kg; time 60 day; procedure, shortened: as §3
[19] = Drug uptake in human FaDu clone 49 cells assessed as increase in drug retention at 1.6 uM in RPMI medium with 10% FBS followed by 48 hrs chase period by inverted fluorescence microscopic analysis
[20] = Drug uptake in skin of SCID mouse xenografted with human UMUC3 cells at 0.47 micromol/kg, iv pretreated with compound followed by light irradiation at a dose of 135 J/cm2 and 75 mW/cm2 measured at 24 hrs by IVIS analysis; type: ADME, organism-based, Skin of body; conditions: in vivo, dose 0.47 µmol/kg; procedure, shortened: as §1
[21] = Drug uptake in liver of SCID mouse xenografted with human UMUC3 cells at 0.47 micromol/kg, iv pretreated with compound followed by light irradiation at a dose of 135 J/cm2 and 75 mW/cm2 measured at 24 hrs by IVIS analysis; type: ADME, organism-based; conditions: in vivo, dose 0.47 µmol/kg; procedure, shortened: as §1
[22] = Drug uptake in tumor of SCID mouse xenografted with FaDu cells assessed as fold increase at 0.47 micromol/kg, iv pretreated with compound followed by light irradiation at a dose of 135 J/cm2 and 75 mW/cm2 and measured at 24 hrs by IVIS analysis; type: ADME, organism-based, Neoplasm; conditions: in vivo, dose 0.47 µmol/kg; procedure, shortened: as §4
FaDu [23] = assay: Photodynamic antitumor activity against human FaDu cells xenografted in SCID mouse assessed as cure rate at 0.47 micromol/kg, iv pretreated with compound followed by light irradiation at a dose of 135 J/cm2 and 75 mW/cm2 measured at 24 hrs relative to control; type: functional; conditions: dose 0.47 µmol/kg; procedure, shortened: as §5

Drug uptake [1] | Drug uptake [7] | Drug uptake [9] | Drug uptake [10] | Drug uptake [11] | Drug uptake [19] | SMILES | pIC50 (UMUC3 [4]) | pIC50 (FaDu [5]) | Activity (FaDu [8]) [%] | also measured
Active | Active | Active | Active |  |  | CCCCCCOC(C)c1c(C)c2cc3nc(c4c5[nH]c(cc6nc(cc1[nH]2)C(C)=C6CC)c(C)c5C(=O)C4)[C@@H](CCC(=O)O)[C@@H]3C (stereo not given in full) [HPPH] | 7.16 | 7.36 | 30 | Drug uptake [2]: Active; Drug uptake [3]: Active; Activity (UMUC3 [6]): 30%
Active |  |  |  | Active | Active | CCCCCCOC(C)c1c(C)c2cc3nc(c4c5[nH]c(cc6nc(cc1[nH]2)C(C)=C6CC)c(C)c5C(=O)C4)[C@@H](CCC(=O)NCCCCn1cc(-c2cccc(Nc4ncnc5cc(OCCOC)c(OCCOC)cc45)c2)nn1)[C@@H]3C (stereo not given in full) | 7.69 | 7.75 |  | Drug uptake [12]: Active; Drug uptake [13]: Active; Drug uptake [14]: Active; fold change (FC) [15]: 2; fold change (FC) [16]: 2; Activity (FaDu [17]): 40%; Activity (UMUC3 [18]): 20%
Active | Active | Active | Active | Active | Active | CCC1=C(C)c2cc3[nH]c(cc4nc(c5c6[nH]c(cc1n2)c(C)c6C(=O)C5)[C@@H](CCC(=O)OC)[C@@H]4C)c(C)c3C(C)OCc1ccc(C#Cc2cccc(Nc3ncnc4cc(OCCOC)c(OCCOC)cc34)c2)cc1 (stereo not given in full) | 7.68 | 7.22 | 66 | Drug uptake [20]: Active; Drug uptake [21]: Active; fold change (FC) [22]: 2; Activity (FaDu [23]): 66%
